Measured values: ChEMBL document CHEMBL2040725, “In vitro and in vivo biological evaluation of new 4,5-disubstituted 1,2,3-triazoles as cis-constrained analogs of combretastatin A4” (Eur J Med Chem, 2012)
Calls of active or inactive are those of the source. No cut-off for these calls is given here.

Key:
[1] = Antivascular activity against human EAhy926 cells assessed as the minimum concentration required to elicit rounding up of cells after 2 hrs by microscopic analysis; type: functional, EA.hy 926
Summary of the method: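 EAhy 926 cells (HUVEC fused with A549) grown in DMEM with 10% FBS, 2 mM L-glutamine and antibiotics. Top concentration 100 µM, then two-fold serial dilutions. Wells photographed at 100× and 200×. Value = lowest concentration rounding up >15% of cells per field; 1% DMSO control.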

[2] = Inhibition of tubulin polymerization preincubated for 45 mins before GTP addition measured after 2 hrs by DAPI-based fluorescenct assay
Summary of the method: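 Tubulin (97% pure, 1 mg/ml final) in PME buffer (100 mM PIPES, MgSO₄, 2 mM EGTA) with 10 µM DAPI. Compounds from 30 µM in 3-fold decrements, triplicate wells, colchicine as full-inhibition control. 45 min preincubation at room temperature, then 1 mM GTP added and held 2 h at 37 °C. Fluorescence read at ex 360/em 450 nm. Percent inhibition taken relative to colchicine; IC50 = 50% inhibition.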

B16 = assay: Cytotoxicity against mouse B16 cells assessed as cell viability after 48 hrs by MTT assay; type: functional, cell-based; conditions: B16, 48 h
Summary of the method: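 Murine B16 melanoma cells in DMEM with 10% FBS, 2 mM L-glutamine and antibiotics, 37 °C, 5% CO₂. Incubated 48 h, then MTT read at 562 nm with background subtraction. IC50 from concentration-response curves.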

EA.hy 926 = assay: Antivascular activity against human EAhy926 cells assessed as rounding up of cells at 1 uM after 2 hrs by microscopic analysis; type: functional, cell-based
Colon 26 [3] = assay: Antitumor activity against mouse Colon 26 cells allografted in BALB/cJRj mouse assessed as reduction in tumor volume at 100 mg/kg, ip administered on days 3-7 and 10-14 post implantation relative to control; type: functional; design: scale not given: the % may be the effect or the level left; conditions: route intraperitoneal
Summary of the method: (§1)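 Female BALB/cJRj mice (about 18 g), 5 per group. Colon 26 tumor fragments (30-60 mg) implanted s.c. bilaterally in the axilla on day 0. Dosing i.p. on days 3-7 and 10-14 in saline with 5% DMSO and 5% polysorbate 80, 0.2 ml. Tumors measured daily by caliper, volume = length × width² × 0.5. %T/C = median treated/control, taken when control tumors reached 1500 mm³. T-C growth delay also recorded.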

Colon 26 [4] = assay: Antitumor activity against mouse Colon 26 cells allografted in BALB/cJRj mouse assessed as tumor growth delay time at 100 mg/kg, ip administered on days 3-7 and 10-14 post implantation relative to control; type: functional; conditions: route intraperitoneal; summary of the method: as §1
[5] = Toxicity in mouse ip dosed BALB/cJRj mouse allografted with mouse Colon 26 cells compound administered on days 3-7 and 10-14 post implantation relative to control; type: organism-based; conditions: in vivo
Summary of the method: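 Female BALB/cJRj mice (~18 g) with bilateral subcutaneous axillary Colon 26 fragments (30-60 mg) implanted on day 0; 5 mice/group. Daily fresh doses in saline with 5% DMSO and 5% polysorbate 80, given ip on days 3-7 and 10-14; solvent-treated controls. Mice weighed daily and checked for clinical toxicity signs; tumours measured daily by caliper.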

Colon 26 [6] = assay: Antitumor activity against mouse Colon 26 cells allografted in BALB/cJRj mouse assessed as reduction in tumor volume at 150 mg/kg, ip administered on days 3-7 and 10-14 post implantation relative to control; type: functional; design: scale not given: the % may be the effect or the level left; conditions: route intraperitoneal; summary of the method: as §1
Colon 26 [7] = assay: Antitumor activity against mouse Colon 26 cells allografted in BALB/cJRj mouse assessed as tumor growth delay time at 150 mg/kg, ip administered on days 3-7 and 10-14 post implantation relative to control; type: functional; conditions: route intraperitoneal; summary of the method: as §1

IC50 [2] [µM] | Compound | Activity [1] [µM] | IC50 (B16) [µM] | Activity (EA.hy 926) | Activity (Colon 26 [3]) [%] | Time (Colon 26 [4]) [days] | MTD [5] [mg/kg] | Activity (Colon 26 [6]) [%] | Time (Colon 26 [7]) [days]
0.9 | COc1ccc(C/C(=C/c2cc(OC)c(OC)c(OC)c2)[N+](=O)[O-])cc1O | 0.6 | 2.9 | – | – | – | – | – | –
> 30 | COc1cc(/C=C(/Cc2cc(OC)c(OC)c(OC)c2)[N+](=O)[O-])ccc1O | 6.3 | 2.6 | – | – | – | – | – | –
23.4 | COc1cc(/C=C(/Cc2cc(OC)c(OC)c(OC)c2)[N+](=O)[O-])cc(OC)c1O | 12.5 | 3.2 | – | – | – | – | – | –
1.6 | COc1ccc(/C=C(/Cc2cc(OC)c(OC)c(OC)c2)[N+](=O)[O-])cc1F | 0.8 | 2.9 | – | – | – | – | – | –
15.5 | COc1cc(C/C(=C/c2ccc(Cl)c(Cl)c2)[N+](=O)[O-])cc(OC)c1OC | 3.1 | 4.6 | – | – | – | – | – | –
8.9 | COc1ccc(/C=C(/Cc2cc(OC)c(OC)c(OC)c2)[N+](=O)[O-])cc1[N+](=O)[O-] | 3 | 3.5 | – | – | – | – | – | –
22.4 | COc1cc(/C=C(/Cc2cc(OC)c(OC)c(OC)c2)[N+](=O)[O-])cc(OC)c1OC | 6.3 | 3.3 | – | – | – | – | – | –

Continued, molecule first:

Compound | IC50 [2] [µM] | Activity [1] [µM] | IC50 (B16) [µM] | Activity (EA.hy 926) | Activity (Colon 26 [3]) [%] | Time (Colon 26 [4]) [days] | MTD [5] [mg/kg] | Activity (Colon 26 [6]) [%] | Time (Colon 26 [7]) [days]
COc1ccc(-c2nn[nH]c2Cc2cc(OC)c(OC)c(OC)c2)cc1[N+](=O)[O-] | > 30 | 25 | 50.1 | – | – | – | – | – | –
COc1ccc(-c2nn[nH]c2Cc2cc(OC)c(OC)c(OC)c2)cc1O | 1.2 | 0.13 | 1.6 | Active | 60 | 2.7 | 100 | – | –
COc1ccc(-c2nn[nH]c2Cc2cc(OC)c(OC)c(OC)c2)cc1F | 12 | 2.5 | 31 | – | – | – | – | – | –
COc1cc(C/C(=C/c2ccc3c(c2)OCO3)[N+](=O)[O-])cc(OC)c1OC | 10.5 | 0.4 | 3 | – | – | – | – | – | –
COc1cc(-c2nn[nH]c2Cc2c[nH]c3ccccc23)cc(OC)c1OC | > 30 | 50 | 10.7 | – | – | – | – | – | –
COc1ccc(/C=C(/Cc2cc(OC)c(OC)c(OC)c2)[N+](=O)[O-])cc1O | 0.9 | 0.2 | 4 | – | – | – | 150 | 52 | 2
COc1cc(C/C(=C/c2ccc(Cl)cc2Cl)[N+](=O)[O-])cc(OC)c1OC | 21.9 | 3.1 | 2.6 | – | – | – | – | – | –
COc1ccc(-c2nn[nH]c2Cc2cc(OC)c(OC)c(OC)c2)cc1N | 1.8 | 0.2 | 14.8 | – | – | – | – | – | –
COc1ccc(Cc2[nH]nnc2-c2cc(OC)c(OC)c(OC)c2)cc1O | 1.7 | 0.6 | 22.9 | – | – | – | – | – | –
COc1cc(Cc2[nH]nnc2-c2ccc(Cl)cc2Cl)cc(OC)c1OC | > 30 | >100 | 41.7 | – | – | – | – | – | –
COc1cc(Cc2[nH]nnc2-c2ccc3c(c2)OCO3)cc(OC)c1OC | > 30 | 25 | 38 | – | – | – | – | – | –
COc1cc(/C=C(/Cc2c[nH]c3ccccc23)[N+](=O)[O-])cc(OC)c1OC | 5.2 | 1.6 | 5.5 | – | – | – | – | – | –
COc1cc(-c2nn[nH]c2Cc2cc(OC)c(OC)c(OC)c2)ccc1O | > 30 | >100 | > 100 | – | – | – | – | – | –
COc1ccc(/C=C\c2cc(OC)c(OC)c(OC)c2)cc1O [COMBRETASTATIN A4] | 0.3 | 0.006 | 0.003 | – | – | – | – | – | –
